Source: ChEMBL document CHEMBL1123776, “Solid-phase synthesis and biological properties of psi [CH2NH] pseudopeptide analogues of a highly potent somatostatin octapeptide” (1987)

What was measured:
[1] = organism: Rattus norvegicus; experiment: Activity is measured as concentration producing 50% inhibition of growth hormone secretion in rats; format: functional
Procedure, shortened: (§1)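 Primary cultures of male rat anterior pituitary cells were kept for 4 days and then exposed to peptide. GH in the medium was measured by radioimmunoassay. The EC50 (50% inhibition of GH secretion) was fitted with ALLFIT. Potency was expressed as the ratio to the EC50 of tetradecapeptide SRIF as reference standard.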

[2] = organism: Rattus norvegicus; experiment: Ability to inhibit growth hormone release in vitro in cultured rat anterior pituitary cells; format: functional, Pituitary gland cell; procedure, shortened: as §1
[3] = test system: Rattus norvegicus; experiment: Ability to inhibit growth hormone release in vivo in sodium pentobarbital anesthetized rats; format: functional
Procedure, shortened: (§2)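 Male Sprague-Dawley rats anesthetized with sodium pentobarbital were given peptide, with saline and tetradecapeptide SRIF controls, at doses of 0.003–10 µg/100 g BW. Plasma GH was measured by radioimmunoassay. Values are mean ± SEM, with the number of rats per group given.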

[4] = test system: Rattus norvegicus; experiment: Ability to inhibit growth hormone release in the anesthetized rats measured as plasma growth hormone at a dose of 0.2 ug/100 g BW; format: functional, organism-based; procedure, shortened: as §2
[5] = test system: Rattus norvegicus; experiment: Ability to inhibit growth hormone release in the anesthetized rats measured as plasma growth hormone at a dose of 0.6 ug/100 g BW; format: functional, organism-based; procedure, shortened: as §2
[6] = test system: Rattus norvegicus; experiment: Ability to inhibit growth hormone release in the anesthetized rats measured as plasma growth hormone at a dose of 0.03 ug/100 g BW; format: functional, organism-based; procedure, shortened: as §2
[7] = test system: Rattus norvegicus; experiment: Ability to inhibit growth hormone release in the anesthetized rats measured as plasma growth hormone at a dose of 0.09 ug/100 g BW; format: functional, organism-based; procedure, shortened: as §2
[8] = test system: Rattus norvegicus; experiment: Ability to inhibit growth hormone release in the anesthetized rats measured as plasma growth hormone at a dose of 0.1 ug/100 g BW; format: functional, organism-based; procedure, shortened: as §2
[9] = test system: Rattus norvegicus; experiment: Ability to inhibit growth hormone release in the anesthetized rats measured as plasma growth hormone at a dose of 1 ug/100 g BW; format: functional, organism-based; procedure, shortened: as §2
[10] = test system: Rattus norvegicus; experiment: Ability to inhibit growth hormone release in the anesthetized rats measured as plasma growth hormone at a dose of 10 ug/100 g BW; format: functional, organism-based; procedure, shortened: as §2
[11] = test system: Rattus norvegicus; experiment: Ability to inhibit growth hormone release in the anesthetized rats measured as plasma growth hormone at a dose of 10 ug/100 g; format: functional, organism-based; procedure, shortened: as §2
[12] = test system: Rattus norvegicus; experiment: Ability to inhibit growth hormone release in the anesthetized rats measured as plasma growth hormone ata dose of 0.01 ug/100 g BW; format: functional, organism-based; procedure, shortened: as §2
[13] = test system: Rattus norvegicus; experiment: Ability to inhibit growth hormone release in the anesthetized rats measured as plasma growth hormone at a dose of 0.01 ug/100 g BW; format: functional, organism-based; procedure, shortened: as §2

`CC(C)[C@@H]1CN[C@H](C(=O)N[C@H](C(N)=O)[C@@H](C)O)CSSC[C@H](NC(=O)[C@H](N)Cc2ccccc2)C(=O)N[C@@H](Cc2ccc(O)cc2)C(=O)N[C@H](Cc2c[nH]c3ccccc23)C(=O)N[C@@H](CCCCN)C(=O)N1` was tested, and the ED50 [1] was 350 nM, the Potency [2] was 0.02% and the Potency [3] was 2%.

`CC(C)[C@H]1NC(=O)[C@H](CCCCN)NC(=O)[C@@H](Cc2c[nH]c3ccccc23)NC(=O)[C@H](Cc2ccc(O)cc2)NC(=O)[C@@H](NC(=O)[C@@H](N)Cc2ccccc2)CSSC[C@H](CN[C@H](C(N)=O)[C@@H](C)O)NC1=O` gave a Plasma GH [4] of 248 ng/mL and a Plasma GH [5] of 156 ng/mL.

For `CC(C)[C@H]1NC[C@H](CCCCN)NC(=O)[C@@H](Cc2c[nH]c3ccccc23)NC(=O)[C@H](Cc2ccc(O)cc2)NC(=O)[C@@H](NC(=O)[C@@H](N)Cc2ccccc2)CSSC[C@H](C(=O)N[C@H](C(N)=O)[C@@H](C)O)NC1=O`, the Plasma GH [6] was 174 ng/mL and the Plasma GH [7] was 120 ng/mL.

For `CC(C)[C@@H]1NC(=O)[C@H](CCCCN)NC(=O)[C@@H](Cc2c[nH]c3ccccc23)NC(=O)[C@H](Cc2ccc(O)cc2)NC(=O)[C@@H](NC(=O)[C@H](N)Cc2ccccc2)CSSC[C@H](CN[C@H](C(N)=O)[C@@H](C)O)NC1=O`, the ED50 [1] was 15 nM, the Potency [2] was 0.41% and the Potency [3] was 73%.

Compound `CC(C)[C@@H]1NC(=O)[C@H](CCCCN)NC[C@@H](Cc2c[nH]c3ccccc23)NC(=O)[C@H](Cc2ccc(O)cc2)NC(=O)[C@@H](NC(=O)[C@H](N)Cc2ccccc2)CSSC[C@@H](C(=O)N[C@H](C(N)=O)[C@@H](C)O)NC1=O` has an ED50 [1] of 190 nM, a Potency [2] of 0.03% and a Potency [3] of 2%.

`CC(C)[C@H]1NC(=O)[C@H](CCCCN)NC[C@@H](Cc2c[nH]c3ccccc23)NC(=O)[C@H](Cc2ccc(O)cc2)NC(=O)[C@@H](NC(=O)[C@@H](N)Cc2ccccc2)CSSC[C@H](C(=O)N[C@H](C(N)=O)[C@@H](C)O)NC1=O` showed a Plasma GH [8] of 325 ng/mL, a Plasma GH [9] of 348 ng/mL and a Plasma GH [10] of 265 ng/mL.

With `CC(C)[C@@H]1NC(=O)[C@H](CCCCN)NC(=O)[C@@H](Cc2c[nH]c3ccccc23)NC(=O)[C@H](Cc2ccc(O)cc2)NC(=O)[C@@H](NC[C@@H](N)Cc2ccccc2)CSSC[C@@H](C(=O)N[C@H](C(N)=O)[C@@H](C)O)NC1=O` the ED50 [1] was 6.1 nM, the Potency [2] was 1.01% and the Potency [3] was 160%.

`CC(C)[C@@H]1CN[C@H](C(=O)N[C@H](C(N)=O)[C@@H](C)O)CSSC[C@H](NC(=O)[C@H](N)Cc2ccccc2)C(=O)N[C@@H](Cc2ccc(O)cc2)C(=O)N[C@H](Cc2c[nH]c3ccccc23)CN[C@@H](CCCCN)C(=O)N1` showed an ED50 [1] greater than 1000 nM, a Potency [2] of less than 0.001% and a Potency [3] of 2%.

With `CC(C)[C@H]1NC(=O)[C@H](CCCCN)NC(=O)[C@@H](Cc2c[nH]c3ccccc23)NC(=O)[C@H](Cc2ccc(O)cc2)NC(=O)[C@@H](NC[C@@H](N)Cc2ccccc2)CSSC[C@H](C(=O)N[C@H](C(N)=O)[C@@H](C)O)NC1=O` the Plasma GH [4] was 185 ng/mL and the Plasma GH [5] was 90 ng/mL.

Compound `CC(C)[C@@H]1NC(=O)[C@H](CCCCN)NC(=O)[C@@H](Cc2c[nH]c3ccccc23)NC(=O)[C@H](Cc2ccc(O)cc2)NC[C@@H](NC(=O)[C@H](N)Cc2ccccc2)CSSC[C@@H](C(=O)N[C@H](C(N)=O)[C@@H](C)O)NC1=O` has an ED50 [1] of 0.35 nM, a Potency [2] of 17.43% and a Potency [3] of 1960%.

In the case of `CC(C)[C@@H]1NC[C@H](CCCCN)NC(=O)[C@@H](Cc2c[nH]c3ccccc23)NC(=O)[C@H](Cc2ccc(O)cc2)NC[C@@H](NC(=O)[C@H](N)Cc2ccc3ccccc3c2)CSSC[C@@H](C(=O)N[C@H](C(N)=O)[C@@H](C)O)NC1=O`, the ED50 [1] is reported as 1.8 nM, the Potency [2] is reported as 3.44% and the Potency [3] is reported as 50%.

In the case of `CC(C)[C@@H]1NC[C@H](CCCCN)NC(=O)[C@@H](Cc2c[nH]c3ccccc23)NC(=O)[C@H](Cc2ccc(O)cc2)NC[C@@H](NC(=O)[C@H](N)Cc2ccccc2)CSSC[C@@H](C(=O)N[C@H](C(N)=O)[C@@H](C)O)NC1=O`, the ED50 [1] is reported as 6.3 nM, the Potency [2] is reported as 0.98% and the Potency [3] is reported as 65%.

For `CC(C)[C@@H]1NC[C@H](CCCCN)NC(=O)[C@@H](Cc2c[nH]c3ccccc23)NC(=O)[C@H](Cc2ccc(O)cc2)NC(=O)[C@@H](NC(=O)[C@H](N)Cc2ccccc2)CSSC[C@@H](C(=O)N[C@H](C(N)=O)[C@@H](C)O)NC1=O`, the ED50 [1] was 0.092 nM, the Potency [2] was 67.27% and the Potency [3] was 434%.

`CC(C)[C@H]1NC(=O)[C@H](CCCCN)NC(=O)[C@@H](Cc2c[nH]c3ccccc23)NC[C@H](Cc2ccc(O)cc2)NC(=O)[C@@H](NC(=O)[C@@H](N)Cc2ccccc2)CSSC[C@H](C(=O)N[C@H](C(N)=O)[C@@H](C)O)NC1=O` showed a Plasma GH [8] of 307 ng/mL, a Plasma GH [9] of 176 ng/mL and a Plasma GH [10] of 137 ng/mL.

With `CC(C)[C@@H]1CN[C@@H](C(=O)N[C@H](C(N)=O)[C@@H](C)O)CSSC[C@H](NC(=O)[C@@H](N)Cc2ccccc2)C(=O)N[C@@H](Cc2ccc(O)cc2)C(=O)N[C@H](Cc2c[nH]c3ccccc23)CN[C@@H](CCCCN)C(=O)N1` the Plasma GH [8] was 509 ng/mL, the Plasma GH [9] was 393 ng/mL and the Plasma GH [11] was 325 ng/mL.

In the case of `CC(C)[C@H]1NC[C@H](CCCCN)NC(=O)[C@@H](Cc2c[nH]c3ccccc23)NC(=O)[C@H](Cc2ccc(O)cc2)NC[C@@H](NC(=O)[C@@H](N)Cc2ccc3ccccc3c2)CSSC[C@H](C(=O)N[C@H](C(N)=O)[C@@H](C)O)NC1=O`, the Plasma GH [8] is reported as 291 ng/mL, the Plasma GH [9] is reported as 133 ng/mL and the Plasma GH [12] is reported as 433 ng/mL.

`CC(C)[C@@H]1CN[C@@H](C(=O)N[C@H](C(N)=O)[C@@H](C)O)CSSC[C@H](NC(=O)[C@@H](N)Cc2ccccc2)C(=O)N[C@@H](Cc2ccc(O)cc2)C(=O)N[C@H](Cc2c[nH]c3ccccc23)C(=O)N[C@@H](CCCCN)C(=O)N1` showed a Plasma GH [8] of 381 ng/mL, a Plasma GH [9] of 266 ng/mL and a Plasma GH [10] of 225 ng/mL.

Compound `CC(C)[C@H]1NC(=O)[C@H](CCCCN)NC(=O)[C@@H](Cc2c[nH]c3ccccc23)NC(=O)[C@H](Cc2ccc(O)cc2)NC[C@@H](NC(=O)[C@@H](N)Cc2ccccc2)CSSC[C@H](C(=O)N[C@H](C(N)=O)[C@@H](C)O)NC1=O` has a Plasma GH [13] of 146 ng/mL and a Plasma GH [6] of 98 ng/mL.

Work on `CC(C)[C@H]1NC[C@H](CCCCN)NC(=O)[C@@H](Cc2c[nH]c3ccccc23)NC(=O)[C@H](Cc2ccc(O)cc2)NC[C@@H](NC(=O)[C@@H](N)Cc2ccccc2)CSSC[C@H](C(=O)N[C@H](C(N)=O)[C@@H](C)O)NC1=O` yielded a Plasma GH [13] of 258 ng/mL, a Plasma GH [8] of 250 ng/mL and a Plasma GH [9] of 124 ng/mL.

In the case of `CC(C)[C@@H]1NC(=O)[C@H](CCCCN)NC(=O)[C@@H](Cc2c[nH]c3ccccc23)NC[C@H](Cc2ccc(O)cc2)NC(=O)[C@@H](NC(=O)[C@H](N)Cc2ccccc2)CSSC[C@@H](C(=O)N[C@H](C(N)=O)[C@@H](C)O)NC1=O`, the ED50 [1] is reported as 9.1 nM, the Potency [2] is reported as 0.68% and the Potency [3] is reported as 20%.
